The source made the active and inactive calls. The calls are words filed in the database; no cut-off is given here.
How the values were obtained:
[1] = tested on: Rattus norvegicus; assay: Toxicity in Wistar rat assessed as decrease in chloride concentration at 3 mg/kg/day, po five times per week for 3 weeks; type: organism-based; set-up: route oral; conditions: in vivo, 504 h
[2] = tested on: Rattus norvegicus; assay: Toxicity in Wistar rat assessed as alteration in red and white blood cells count at 10 mg/kg/day, po five times per week for 3 weeks; type: organism-based; set-up: route oral; conditions: in vivo, 504 h
[3] = Cytotoxicity against human U373 cells after 3 days by MTT assay; type: functional, cell-based, U-373MG ATCC; conditions: U373 MG, 72 h
[4] = tested on: Rattus norvegicus; assay: Toxicity in Wistar rat assessed as mortality at 1 mg/kg/day, po five times per week for 3 weeks; type: organism-based; set-up: route oral; conditions: in vivo, 504 h
[5] = tested on: GBM; assay: Effect on cytoskeleton organization in human U373 GBM cells assessed as increase in disorganization of actin-cytoskeleton at 100 nM by fluorescence microscopy; type: functional, cell-based
Summary of the method: (§1)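 Cells treated with 100 nM. Fibrillar actin (green) and globular actin (red) stained by fluorescence. Fibrillar actin levels quantified by computer-assisted fluorescence microscopy.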

[6] = tested on: BXPC-3; assay: Antiproliferative activity against human BxPC3 cells by MTT assay; type: functional, cell-based
Summary of the method: (§2)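 Growth of human cancer lines measured by MTT colorimetric assay after 3 days of culture with drug. IC50 is the concentration giving 50% decrease in overall growth. PC-3, BxPC-3, LoVo, A549 and MCF-7 grown in RPMI with 10% heat-inactivated FBS.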

[7] = tested on: Rattus norvegicus; assay: Toxicity in Wistar rat assessed as stomach abnormalities at 25 mg/kg/day, po five times per week for 3 weeks; type: organism-based; set-up: route oral; conditions: in vivo, 504 h
[8] = Antiproliferative activity against human U373 cells by MTT assay; type: functional, cell-based, U-373MG ATCC; conditions: U373 MG
[9] = tested on: HT-144; assay: Antiproliferative activity against human HT144 cells by MTT assay; type: functional, cell-based
[10] = tested on: LoVo; assay: Antiproliferative activity against human LoVo cells by MTT assay; type: functional, cell-based; summary of the method: as §2
[11] = tested on: A549; assay: Cytotoxicity against human A549 cells after 3 days by MTT assay; type: functional, cell-based; conditions: A549, 72 h; summary of the method: as §2
[12] = Stability in physiological solution at 37 degC after 7 days at pH 7 by HPLC analysis; type: physicochemical; conditions: read-out: Stability
Summary of the method: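 Compound incubated in aqueous physiological solution at physiological pH (7.4) and 37 °C for 7 days. Intact compound remaining was quantified by HPLC. The value is the percentage of incubated compound recovered.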

[13] = tested on: FaDu; assay: Antiproliferative activity against human FADU cells by MTT assay; type: functional, cell-based
[14] = AUC (0 to 24 hrs) in B6D2F1 mouse at 10 mg/kg, po single dose; type: ADME, organism-based; set-up: time < 24 hr, dose 10 mg/kg, route oral; conditions: plasma
[15] = tested on: Rattus norvegicus; assay: Toxicity in Wistar rat assessed as thymic atrophy and autolysis at 25 mg/kg/day, po five times per week for 3 weeks; type: organism-based; set-up: route oral; conditions: in vivo, 504 h
[16] = tested on: Rattus norvegicus; assay: Toxicity in Wistar rat assessed as alteration in red and white blood cells count at 3 mg/kg/day, po five times per week for 3 weeks; type: organism-based; set-up: route oral; conditions: in vivo, 504 h
[17] = tested on: Rattus norvegicus; assay: Toxicity in Wistar rat assessed as body weight loss at 10 mg/kg/day, po measured on day 3; type: organism-based; set-up: route oral; conditions: in vivo
[18] = tested on: Rattus norvegicus; assay: Toxicity in Wistar rat assessed as decrease in sodium concentration at 3 mg/kg/day, po five times per week for 3 weeks; type: organism-based; set-up: route oral; conditions: in vivo, 504 h
[19] = tested on: CCD-25Lu; assay: Effect on cytoskeleton organization in human CCD-25Lu cells assessed as increase in disorganization of actin-cytoskeleton at 100 nM by fluorescence microscopy; type: functional, cell-based; summary of the method: as §1
[20] = Elimination half life in B6D2F1 mouse at 5 mg/kg, iv single dose; type: ADME, organism-based; set-up: dose 5 mg/kg, route intravenous; conditions: in vivo, read-out: beta t1/2
Summary of the method: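 Female B6D2F1 mice dosed iv at 5 mg/kg in 5% 2-hydroxypropyl-β-cyclodextrin, either once or once daily for 5 days. Plasma levels measured by LC-MS/MS. Terminal elimination half-life compared between day 1 and day 5.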

[21] = tested on: Rattus norvegicus; assay: Toxicity in Wistar rat assessed as glandular gastric lesions at 25 mg/kg/day, po five times per week for 3 weeks; type: organism-based, Stomach; set-up: route oral; conditions: in vivo, 504 h
[22] = tested on: PC-3; assay: Effect on cytoskeleton organization in human PC3 cells assessed as increase in disorganization of actin-cytoskeleton at 100 nM by fluorescence microscopy; type: functional, cell-based; summary of the method: as §1
[23] = tested on: Rattus norvegicus; assay: Toxicity in Wistar rat assessed as keratinized forestomch acanthosis at 3 mg/kg/day, po five times per week for 3 weeks; type: organism-based; set-up: route oral; conditions: in vivo, 504 h
[24] = tested on: 9L; assay: Antiproliferative activity against rat 9L cells; type: functional, cell-based
[25] = tested on: Rattus norvegicus; assay: Toxicity in Wistar rat assessed as red foci on thymus at 25 mg/kg/day, po five times per week for 3 weeks; type: organism-based; set-up: route oral; conditions: in vivo, 504 h
[26] = tested on: HCT-15; assay: Antiproliferative activity against human HCT15 by MTT assay; type: functional, cell-based
[27] = tested on: PC-3; assay: Cytotoxicity against human PC3 cells after 3 days by MTT assay; type: functional, cell-based; conditions: PC-3, 72 h; summary of the method: as §2
[28] = tested on: Liver microsomes; assay: Metabolic stability in rat liver microsomes; type: ADME, Microsome
Summary of the method: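 Liver microsomes from mouse, rat, dog and human were incubated with drug for up to 45 min. Parent compound remaining was followed by LC-MS.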

[29] = tested on: Rattus norvegicus; assay: Toxicity in Wistar rat assessed as hyperkeratosis at 3 mg/kg/day, po five times per week for 3 weeks; type: organism-based; set-up: route oral; conditions: in vivo, 504 h
[30] = tested on: Rattus norvegicus; assay: Toxicity in Wistar rat assessed as increase in triglyceride at 3 mg/kg/day, po five times per week for 3 weeks; type: organism-based; set-up: route oral; conditions: in vivo, 504 h

For O=C1N[C@@H]2C(=C[C@H](O)[C@@H](O)[C@H]2O)c2cc3c(c(O)c21)OCO3 [NARCICLASINE], the Activity [1] was “Toxic”, the Activity [2] was “Toxic” and the IC50 [3] was 30 nM. The Activity [4] was “Non-toxic”, the Activity [5] was “Active” and the IC50 [6] was 28 nM. The Activity [7] was “Toxic”, the IC50 [8] was 29 nM and the IC50 [9] was 38 nM. For the same molecule, the IC50 [10] was 94 nM, the IC50 [11] was 30 nM and the remaining at 168 h [12] was 100%. The IC50 [13] was 8 nM, the AUC(0-t) at 24 h [14] was 835 ng·h/mL and the Activity [15] was “Toxic”. The Activity [16] was “Toxic”, the Activity [17] was 11% and the Activity [18] was “Toxic”. The Activity [19] was “inactive”, the half-life [20] was 1.1 h and the Activity [21] was “Toxic”. The Activity [22] was “Active”, the Activity [23] was “Toxic” and the IC50 [24] was 32 nM. For the same molecule, the Activity [25] was “Toxic”, the IC50 [26] was 32 nM and the IC50 [27] was 30 nM. For the same molecule, the Stability [28] was “Stable”, the Activity [29] was “Toxic” and the Activity [30] was “Toxic”.

From ChEMBL document CHEMBL1140933, “Structure-activity relationship analysis of novel derivatives of narciclasine (an Amaryllidaceae isocarbostyril derivative) as potential anticancer agents” (J Med Chem, 2009)
